Compound activity from PubChem BioAssay.
Sampled rows, rich in hits. Any-hit rate of the full collection: about 4.4%.
AI-2 QS modul – modulates the Vibrio harveyi AI-2 quorum sensing system; Vibrio harveyi JMH597 AI-2 luminescence/OD600 ratio, 9 h; active compounds read low; strain lacks LuxN and CqsS sensors; 0 = neutral-control median; activity change, % at 7.5 µM; 0.4% of 300,000 active; in the data active means activity change below about -75%, passing the limit was not always enough;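 further: luminescence divided by OD600 gain over 9 h not by final OD600 alone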
HTR2A ag – activates the mouse 5-HT2A serotonin receptor; P35363; CHO-K1 mHTR2A beta-arrestin complementation, luminescence; percent of 30 µM serotonin response; activation, % at 7.6 µM; 0.66% of 360,000 active;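 active means activation above a run cutoff, the mean activation of all tested compounds plus 3 SD, cut at about 14% in these data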;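 further: 0% = plate median of compound wells and 100% = 30 µM serotonin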
Target sequence (P35363 whole entry, looked up): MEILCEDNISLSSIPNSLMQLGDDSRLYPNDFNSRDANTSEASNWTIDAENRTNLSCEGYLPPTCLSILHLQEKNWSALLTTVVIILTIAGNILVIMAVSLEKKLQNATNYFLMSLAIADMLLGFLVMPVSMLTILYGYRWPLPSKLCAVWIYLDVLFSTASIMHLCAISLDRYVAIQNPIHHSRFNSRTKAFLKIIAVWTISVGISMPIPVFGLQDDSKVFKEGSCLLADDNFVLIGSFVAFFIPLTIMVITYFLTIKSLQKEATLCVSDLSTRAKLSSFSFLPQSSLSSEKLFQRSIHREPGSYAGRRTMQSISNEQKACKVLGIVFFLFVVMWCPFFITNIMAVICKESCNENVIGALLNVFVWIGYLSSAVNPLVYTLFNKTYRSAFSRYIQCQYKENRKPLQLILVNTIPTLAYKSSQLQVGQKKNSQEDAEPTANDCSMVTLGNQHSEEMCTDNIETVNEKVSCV
MsrA inhibitor – bovine MsrA inhibition; purified bovine MsrA, absorbance read-out; inhibition, % at 15.5 µM; 0.75% of 360,000 active; AID 651718;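 further: 0% = vehicle wells with enzyme and 100% = reference inhibitor wells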
TbMetRS inhib – blocks T. brucei methionyl-tRNA synthetase activity; purified T. brucei MetRS, ATP depletion, Kinase-Glo luminescence; inhibition, % at 11.9 µM; 0.4% of 360,000 active;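 active means inhibition above a per-plate cutoff of the control wells' mean inhibition plus 3 SD, cut at about 5.5% in these data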;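 further: 0% = DMSO wells median and 100% = median of wells with control inhibitor compound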
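Test system: purified T. brucei MetRS enzyme. Also added: ATP, methionine and E. coli bulk tRNA substrates. Compound: 11.9 µM single point. Schedule: 15 min enzyme-compound preincubation, 2 h reaction, 10 min detection, 25 °C. Signal: luciferase luminescence of residual ATP, Kinase-Glo. Evaluation: percent inhibition versus plate control medians. Controls: DMSO wells, low control.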
bovine MsrA act – bovine methionine sulfoxide reductase A activation. purified bovine MsrA, absorbance read-out. activation, % at 10.6 µM. 0.3% of 360,000 active; in the data active means activation above about 7.5%;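 further: 0% = vehicle and 100% = reference activator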
AHR act – human AHR activation; P35869; AHR-responsive luciferase reporter cells, luminescence; activation, % at 5 µM; 2.5% of 320,000 active; in the data active means activation above about 47%;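 further: 0% = vehicle wells and 100% = reference agonist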
MsrA inh confirm – bovine MsrA inhibition, confirmed; purified bovine MsrA, absorbance read-out; 41% of 2,300 active; shares compounds with MsrA inhibitor; inhibition, % at 15.5 µM; AID 651822;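 further: coupled to thioredoxin reductase with NADPH and selenocystamine and DMSO as substrate; 0% = vehicle only and 100% = full effect of reference inhibitor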
* marks the source's active call; other numbers are inactive results; . = not tested or not shown. Unless noted, no stated cut-off is given here; in the data, active means inhibition above about 4.5%; inactive means the rest.

SMILES | AI-2 QS modul | HTR2A ag | MsrA inhibitor | TbMetRS inhib | bovine MsrA act | AHR act | MsrA inh confirm
Cc1cc(N2C(=O)c3ccc(C(=O)Nc4ccc(CC(=O)O)cc4)cc3C2=O)no1 | 19 | 3 | -1 | 0 | -4 | 0 | .
Nc1[nH]c(C(=O)c2ccccc2)c(-c2ccccc2C(F)(F)F)c1C(=O)c1cccs1 | . | 4 | 1 | -2 | -8 | . | .
Cc1c(NC(=S)N/N=C/C=C/c2ccc([N+](=O)[O-])cc2)c(=O)n(-c2ccccc2)n1C | 6 | -3 | 9.8* | 0 | -3 | -3 | 4.9*
COc1cc(/C=N/Nc2ccccn2)cc(OC)c1O | 25 | 0 | 6.0* | 0 | -4 | 24 | 5
CCC(O)(CC)C(=O)N/N=C/c1cc(Br)cc(Br)c1O | 5 | -24 | 0 | 0 | 0 | 2 | .
CN(C)/C=C1/N=C(c2ccccc2)OC1=O | 16 | -2 | 7.3* | -2 | -15 | -6 | 6.9*
CCOC(=O)c1c(C)[nH]c(C)c1C=O | 12 | 4 | 0 | 0 | -2 | 27 | .
COC(=O)CCC(C)C1CCC2C3CCC4CC(O)CCC4(C)C3=CC(=O)C12C (centres undefined) | . | -1 | -2 | 0 | 0 | . | .
Cc1ccc(NC(=O)CSc2nnc(Cn3c(=O)sc4ccccc43)n2C)cc1 | 12 | -1 | 0 | 1 | -7 | 11 | .
COc1cc(C(=O)O)cc(NC(=O)c2cccs2)c1OC | 50 | 4 | 1 | -1 | -11 | 2 | .
C=CCNC(=O)c1cc2c(=O)n3cccc(C)c3nc2s1 | 16 | -3 | 1 | 0 | -2 | 14 | .
COc1ccc(/C=N/NC(=O)c2cccnc2)cc1COc1ccc([N+](=O)[O-])c(C)c1 | 22 | -2 | 4.7* | 1 | -4 | 10 | 1
COCc1cc(C)n(CC(=O)N/N=C/c2ccc(-c3ccc(Cl)c(C(=O)O)c3)o2)c(=O)c1C#N | 16 | 0 | 9.1* | 1 | -6 | 10 | 9.7*
COc1ccc(C2/C(=C(/O)c3cnn(-c4ccccc4)c3C)C(=O)C(=O)N2CCN(C)C)cc1OC (centres undefined) | . | -2 | 9.3* | 0 | -4 | . | 2
COCc1cc(C)nc(OCC(=O)N/N=C/c2ccc(C)o2)c1C#N | 5 | 0 | 6.7* | -1 | -5 | -3 | 2
O=C(N/N=C/c1ccccn1)c1ccccc1 | 1 | 10 | 1 | 0 | -1 | 10 | .
CCCCCCCCN | . | . | 0 | . | . | . | .
Cc1ccc(S(=O)(=O)N2CCOCC2)cc1NC(=O)CSCc1c(C)noc1C | . | -4 | -1 | 0 | 0 | 18 | .
CCOC(=O)c1nnn(-c2nonc2-c2ccccc2)c1C | 10 | 0 | 19* | 0 | 0 | 1 | 14*
C=CCNC(=O)c1snnc1-c1ccccc1 | 12 | -2 | 1 | -2 | -11 | 0 | .
Cn1c(CNC(=O)CNC(=O)Cc2ccc(Cl)cc2)cc(=O)n(C)c1=O | 18 | 2 | -1 | -1 | -2 | 1 | .
COc1ccc(C2=NS(=O)(=O)N(C)C(C(=O)NCc3cccs3)=C2)cc1OC | 23 | 0 | 4.7* | 0 | -2 | 15 | 2
Cc1cc(NC(=O)COC(=O)c2ccc(Cl)cc2)no1 | . | 2 | -1 | 0 | -2 | . | .
CCc1cc2c(=O)c(-c3nc4ccccc4n3C)c(C)oc2c(CN2CCOCC2)c1O | 23 | 10 | 5.0* | 0 | -10 | -6 | 1
Oc1ccc(/C=N/NC(=S)N/N=C/c2ccc(O)cc2)cc1 | 9 | -2 | 6.4* | 0 | 4 | 9 | 7.2*
SMILES | AI-2 QS modul | HTR2A ag | MsrA inhibitor | TbMetRS inhib | bovine MsrA act | AHR act | MsrA inh confirm
Cc1cc(N/N=C/c2ccc(O)cc2)nc(NS(=O)(=O)c2ccccc2)n1 | 7 | -2 | 4.9* | 0 | -5 | -4 | 5.3*
CCN(c1ccccc1)S(=O)(=O)c1cccc(C(=O)OCC(=O)Nc2ccc(NC(C)=O)cc2)c1 | . | 1 | -1 | 0 | 0 | -1 | .
CC(C)(/C=N/O)/[N+]([O-])=C/c1ccco1 | 7 | 6 | 0 | -1 | -5 | 2 | .
CCN(C[C@H]1N[C@@](C)(C(=O)OC)[C@H]2C(=O)N(C)C(=O)[C@@H]12)C(=O)Nc1ccc(F)cc1 | . | -5 | 0 | -1 | 0 | -1 | .
COc1cccc(C(O)c2nccn2Cc2ccccc2)c1OC (centres undefined) | 22 | 6 | 12* | -1 | -2 | . | 4
CCCCOc1ccc(C(=O)N/C(=C/C=C/c2ccccc2)C(=O)O)cc1 | 30 | 3 | 6.8* | 1 | -2 | -1 | 3
CCc1nc(Nc2ccncc2)c2oc3ccccc3c2n1 | 17 | -4 | 4.7* | 0 | -4 | 33 | 4
COc1ccc(S(=O)(=O)N2CCOCC2)cc1NC(=O)c1cccs1 | . | 2 | -1 | 0 | -1 | 0 | .
O=C(NC(=S)Nc1ccccc1N1CCOCC1)c1ccco1 | -7 | -1 | 8.0* | 1 | -2 | 14 | 4
CCCCOC(=O)C1CN(c2ccccc2)N=C1C(=O)OCC (centres undefined) | 20 | -3 | 53* | 0 | 0 | 1 | 2
CC1=CC(=O)[C@@H](OC(=O)Nc2ccc(C)cc2)[C@@H](c2ccccc2Br)N1C | . | 2 | 0 | 0 | -11 | . | .
COc1ccc(C=NNC(=S)Nc2ccc(F)cc2)cc1OC | . | 2 | 5.7* | 0 | -17 | . | 3
O=C(O)[C@H](Cc1ccccc1)Nc1ccc([N+](=O)[O-])cn1 | 26 | 3 | 4.8* | -1 | -3 | 8 | 3
O=C(c1cccs1)N1CCN(c2ccc(Cl)cc2)CC1 | 11 | -1 | -1 | 1 | -1 | -6 | .
COC(=O)C1=C(C)N(C)C(=NCc2ccccc2)NC1c1ccccc1 (centres undefined) | . | . | 0 | . | . | . | .
COCCNC(=O)/C(C#N)=C1\N=C(NC(=O)c2ccco2)c2ccccc21 | . | 0 | 4.8* | 0 | -4 | . | 3
COc1ccc(Nc2cc3n(c(=O)n2)CCc2cc(OC)c(OC)cc2-3)cc1 | 13 | 0 | 5.5* | 0 | 1 | 1 | 4
O=C1CCN(Cc2ccccc2)C=C1c1ccc(Cl)cc1 | . | 2 | 2 | 0 | -1 | 26 | .
Cc1ccccc1C(C)NC(=O)COC(=O)Cn1cc(C(F)(F)F)ccc1=O (centres undefined) | . | -2 | 0 | 0 | -12 | 1 | .
CCOC(=O)CNC(=S)N(CCCN1CCCCCC1)Cc1cccs1 | 4 | 7 | 0 | 0 | 0 | -4 | .
